{"data": "Assay results from different studies", "Adora2a": "Adenosine receptor A2a (Adora2a, Rattus norvegicus, UniProt P30543)", "AGTR2": "Type-2 angiotensin II receptor (AGTR2, Homo sapiens, UniProt P50052)", "Urease": "Urease (Canavalia ensiformis, UniProt P07374)", "note": "Compare with care: the assays were run in different laboratories."}
{"SMILES": "CC(C)N1CCCn2c1nc1c2c(=O)n(C)c(=O)n1C", "target": "Adora2a", "assay": "ligand displacement, radioligand", "conditions": "cell membranes", "Ki [nM]": 4950}
{"SMILES": "N#Cc1c(N)nc(SCC(N)=O)c(C#N)c1-c1ccc(O)cc1", "target": "Adora2a", "assay": "ligand displacement, radioligand", "conditions": "cell membranes", "Ki [nM]": 338}
{"SMILES": "CCCCN1CCCn2c1nc1c2c(=O)n(C)c(=O)n1C", "target": "Adora2a", "assay": "ligand displacement, radioligand", "conditions": "cell membranes", "Ki [nM]": 1750}
{"SMILES": "N#Cc1c(N)nc(SCc2cccc(C(=O)O)c2)c(C#N)c1-c1ccccc1", "target": "Adora2a", "assay": "ligand displacement, radioligand", "conditions": "cell membranes", "Ki [nM]": 634}
{"SMILES": "CN1CCCn2c1nc1c2c(=O)n(C)c(=O)n1C", "target": "Adora2a", "assay": "ligand displacement, radioligand", "conditions": "cell membranes", "Ki [nM]": 4300}
{"SMILES": "CCc1ccc(C(=O)N[C@H](C(=O)O)C(C)CC)cc1C(=O)N(CC)CC (stereo in doubt)", "target": "AGTR2", "assay": "ligand displacement in cells, radioligand", "Ki [nM]": 10000}
{"SMILES": "CCCCCN1CCCn2c1nc1c2c(=O)n(C)c(=O)n1C", "target": "Adora2a", "assay": "ligand displacement, radioligand", "conditions": "cell membranes", "Ki [nM]": 3060}
{"SMILES": "CCC(C)[C@H](NC(=O)c1cccc(C(=O)N(CC)CC)c1)C(=O)O (stereo in doubt)", "target": "AGTR2", "assay": "ligand displacement in cells, radioligand", "Ki [nM]": 22000}
{"SMILES": "Oc1ccccc1OCc1nn2c(-c3cccc(Br)c3)nnc2s1", "target": "Urease", "assay": "enzyme activity, inhibitor", "Ki [nM]": 2250}
{"SMILES": "CCC(C)[C@H](NC(=O)c1ccc(C(=O)N(Cc2ccccc2)Cc2ccccc2)cc1)C(=O)O (stereo in doubt)", "target": "AGTR2", "assay": "ligand displacement in cells, radioligand", "Ki [nM]": 35000}
{"SMILES": "C=CCN1CCCn2c1nc1c2c(=O)n(C)c(=O)n1C", "target": "Adora2a", "assay": "ligand displacement, radioligand", "conditions": "cell membranes", "Ki [nM]": 2620}
{"SMILES": "O=C1c2ccccc2CCCN1CCCCN1CCN(c2ccccn2)CC1", "target": "D(1A) dopamine receptor (DRD1, Homo sapiens, UniProt P21728)", "assay": "cell-free assay, radioligand", "Ki [nM]": 1260}
{"SMILES": "CCC(C)[C@H](NC(=O)c1cccc(C(=O)N(Cc2ccccc2)Cc2ccccc2)c1)C(=O)O (stereo in doubt)", "target": "AGTR2", "assay": "ligand displacement in cells, radioligand", "Ki [nM]": 7500}
{"SMILES": "N#Cc1c(N)nc2sc(C(N)=O)c(N)c2c1-c1ccc2c(c1)OCO2", "target": "Adora2a", "assay": "ligand displacement, radioligand", "conditions": "cell membranes", "Ki [nM]": 1060}
{"SMILES": "CCc1ccc(C(=O)N[C@H](C(=O)O)C(C)CC)cc1C(=O)N(C)Cc1ccccc1 (stereo in doubt)", "target": "AGTR2", "assay": "ligand displacement in cells, radioligand", "Ki [nM]": 16000}
{"SMILES": "Cc1cccc(CSc2nc(N)c(C#N)c(-c3cccc(O)c3)c2C#N)n1", "target": "Adora2a", "assay": "ligand displacement, radioligand", "conditions": "cell membranes", "Ki [nM]": 20.6}
{"SMILES": "CCC(C)[C@H](NC(=O)c1ccc(C)c(C(=O)N(CC)Cc2ccccc2)c1)C(=O)O (stereo in doubt)", "target": "AGTR2", "assay": "ligand displacement in cells, radioligand", "Ki [nM]": 3400}
{"SMILES": "N#Cc1c(N)nc(SCC(N)=O)c(C#N)c1-c1ccc2c(c1)OCO2", "target": "Adora2a", "assay": "ligand displacement, radioligand", "conditions": "cell membranes", "Ki [nM]": 429}
{"SMILES": "CCCCOC(=O)NS(=O)(=O)c1sc(CC(C)C)cc1-c1ccc(OC(F)(F)F)c(Cn2ccnc2)c1", "target": "AGTR2", "assay": "ligand displacement, radioligand", "conditions": "cell membranes", "Ki [nM]": 280}
{"SMILES": "CCC(C)[C@H](NC(=O)c1ccc(C(=O)N(C)Cc2ccccc2)cc1)C(=O)O (stereo in doubt)", "target": "AGTR2", "assay": "ligand displacement in cells, radioligand", "Ki [nM]": "> 100000"}
{"SMILES": "Cc1cc(C)c2c(c1)[C@@H](N(Cc1cc(C(F)(F)F)cc(C(F)(F)F)c1)c1nnn(C)n1)CCCN2C[C@H]1CC[C@H](C(=O)O)CC1", "target": "Cytochrome P450 2B6 (CYP2B6, Homo sapiens, UniProt P20813)", "assay": "enzyme activity, inhibitor", "system": "human, liver microsomes", "conditions": "pH 7.4", "Ki [nM]": 6300}
{"SMILES": "CCC(C)N1CCCn2c1nc1c2c(=O)n(C)c(=O)n1C (centres unmarked)", "target": "Adora2a", "assay": "ligand displacement, radioligand", "conditions": "cell membranes", "Ki [nM]": 4640}
{"SMILES": "N#Cc1c(N)nc(SCC(N)=O)c(C#N)c1-c1cccc(O)c1", "target": "Adora2a", "assay": "ligand displacement, radioligand", "conditions": "cell membranes", "Ki [nM]": 751}
{"SMILES": "CCCN1CCCn2c1nc1c2c(=O)n(C)c(=O)n1C", "target": "Adora2a", "assay": "ligand displacement, radioligand", "conditions": "cell membranes", "Ki [nM]": 1290}
{"SMILES": "CCc1nc2cc(OCCCCN3CCC(c4cccc(Cl)c4Cl)CC3)ccc2s1", "target": "Sodium-dependent serotonin transporter (SLC6A4, Homo sapiens, UniProt P31645)", "assay": "ligand displacement, radioligand", "Ki [nM]": 580}
{"SMILES": "CC(=O)NO", "target": "Urease", "assay": "enzyme activity, inhibitor", "Ki [nM]": 18100}
